The source made the active and inactive calls. The calls are words filed in the database; no cut-off is given here.
Columns and labels:
[1] = Solubility of the compound in water at 1 mM; format: physicochemical; conditions: buffer, 1000 µM
[2] = target: T1, Melanocyte-stimulating hormone receptor (Homo sapiens, UniProt Q01726); assay: Displacement of [125I]-NDP-alpha-MSH from human MC1R LBD expressed in HEK293 cell membranes up to 1 uM incubated for 16 to 23 hrs in dark by scintillation proximity assay
Melanocortin receptor 5 [3] = target: T2, Melanocortin receptor 5 (Homo sapiens, UniProt P33032); assay: Displacement of [125I]-NDP-alpha-MSH from human MC5R LBD expressed in HEK293 cell membranes incubated for 16 to 23 hrs in dark by scintillation proximity assay; parameters: concentration or dose not given beside the values; conditions: concentration not given here
Melanocortin receptor 4 [4] = target: T3, Melanocortin receptor 4 (Homo sapiens, UniProt P32245); assay: Agonist activity at human MC4R expressed in high doxycyclin-treated HEK293 cell membranes assessed as increase in cAMP production after 15 mins by HTRF method; format: functional, cell-based
How it was run: (§1)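 T-REx-293 cells stably expressing doxycycline-inducible human MC1R, MC3R or MC4R; expression induced 24 h with 0.1 ng/mL (low) or 10 ng/mL (high, MC4R only) doxycycline. 1000 cells/well in HBSS, 20 mM HEPES pH 7.4, 0.1% BSA, 1 mM IBMX; stimulated at 37 °C. Time-resolved FRET cAMP read-out normalized to NDP-α-MSH maximum.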

Melanocortin receptor 3 [5] = target: T4, Melanocortin receptor 3 (Homo sapiens, UniProt P41968); assay: Agonist activity at human MC3R expressed in low doxycyclin-treated HEK293 cell membranes assessed as increase in cAMP production up to 100 uM after 45 mins by HTRF method; format: functional, cell-based
How it was run: (§2)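 Stable T-REx-293 clones (Zeocin-selected, human receptor cDNA in pcDNA4/TO), receptor expression induced with 0.1 ng/mL doxycycline for 24 h. 1000 cells/well in HBSS with Ca2+/Mg2+, 20 mM HEPES pH 7.4, 0.1% BSA. Stimulation for 45 min at 37 °C with 1 mM IBMX. cAMP read by LANCE HTRF (665/615 nm).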

Melanocortin receptor 4 [6] = target: T3, Melanocortin receptor 4; assay: Agonist activity at human MC4R expressed in low doxycyclin-treated HEK293 cell membranes assessed as increase in cAMP production up to 100 uM after 45 mins by HTRF method; format: functional, cell-based; how it was run: as §2
Melanocortin receptor 4 [7] = target: T3, Melanocortin receptor 4; assay: Displacement of [125I]-NDP-alpha-MSH from human MC4R LBD expressed in HEK293 cell membranes up to 100 uM incubated for 16 to 23 hrs in dark by scintillation proximity assay
Melanocortin receptor 3 [8] = target: T4, Melanocortin receptor 3; assay: Displacement of [125I]-NDP-alpha-MSH from human MC3R LBD expressed in HEK293 cell membranes incubated for 16 to 23 hrs in dark by scintillation proximity assay; parameters: concentration or dose not given beside the values; conditions: concentration not given here
[9] = target: T1, Melanocyte-stimulating hormone receptor; assay: Agonist activity at human MC1R expressed in low doxycyclin-treated HEK293 cell membranes assessed as increase in cAMP production after 45 mins by HTRF method; format: functional, cell-based
Melanocortin receptor 3 [10] = target: T4, Melanocortin receptor 3; assay: Displacement of [125I]-NDP-alpha-MSH from human MC3R LBD expressed in HEK293 cell membranes up to 100 uM incubated for 16 to 23 hrs in dark by scintillation proximity assay
[11] = target: T1, Melanocyte-stimulating hormone receptor; assay: Displacement of [125I]-NDP-alpha-MSH from human MC1R LBD expressed in HEK293 cell membranes incubated for 16 to 23 hrs in dark by scintillation proximity assay; parameters: concentration or dose not given beside the values; conditions: concentration not given here
Melanocortin receptor 4 [12] = target: T3, Melanocortin receptor 4; assay: Displacement of [125I]-NDP-alpha-MSH from human MC4R LBD expressed in HEK293 cell membranes incubated for 16 to 23 hrs in dark by scintillation proximity assay; parameters: concentration or dose not given beside the values; conditions: concentration not given here
Bos taurus = species: Bos taurus; assay: Inhibition of bovine trypsin at 5 uM using Boc-QAR-pNA as substrate preincubated for 1 hr followed by substrate addition measured every 30 secs for 300 secs by […]
Melanocortin receptor 3 [13] = target: T4, Melanocortin receptor 3; assay: Agonist activity at human MC3R expressed in low doxycyclin-treated HEK293 cell membranes assessed as increase in cAMP production after 45 mins by HTRF method; format: functional, cell-based; parameters: concentration or dose not given beside the values; how it was run: as §1
Melanocortin receptor 4 [14] = target: T3, Melanocortin receptor 4; assay: Agonist activity at human MC4R expressed in low doxycyclin-treated HEK293 cell membranes assessed as increase in cAMP production after 45 mins by HTRF method; format: functional, cell-based; how it was run: as §1
[15] = target: T1, Melanocyte-stimulating hormone receptor; assay: Displacement of [125I]-NDP-alpha-MSH from human MC1R LBD expressed in HEK293 cell membranes up to 100 uM incubated for 16 to 23 hrs in dark by scintillation proximity assay
Melanocortin receptor 4 [16] = target: T3, Melanocortin receptor 4; assay: Agonist activity at human MC4R expressed in high doxycyclin-treated HEK293 cell membranes assessed as increase in cAMP production up to 100 uM after 15 mins by HTRF method; format: functional, cell-based
How it was run: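 Stable T-REx-293 clone expressing human MC4R, induced with 10 ng/mL doxycycline for 24 h. 1000 cells/well in HBSS/20 mM HEPES pH 7.4/0.1% BSA. Stimulation for 15 min at 37 °C with 1 mM IBMX. LANCE HTRF cAMP read-out.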

Melanocortin receptor 5 [17] = target: T2, Melanocortin receptor 5; assay: Displacement of [125I]-NDP-alpha-MSH from human MC5R LBD expressed in HEK293 cell membranes up to 100 uM incubated for 16 to 23 hrs in dark by scintillation proximity assay
[18] = target: T1, Melanocyte-stimulating hormone receptor; assay: Agonist activity at human MC1R expressed in low doxycyclin-treated HEK293 cell membranes assessed as increase in cAMP production up to 100 uM after 45 mins by HTRF method; format: functional, cell-based; how it was run: as §2

T1 sequence (Q01726 whole entry, looked up, the tested form may be a part): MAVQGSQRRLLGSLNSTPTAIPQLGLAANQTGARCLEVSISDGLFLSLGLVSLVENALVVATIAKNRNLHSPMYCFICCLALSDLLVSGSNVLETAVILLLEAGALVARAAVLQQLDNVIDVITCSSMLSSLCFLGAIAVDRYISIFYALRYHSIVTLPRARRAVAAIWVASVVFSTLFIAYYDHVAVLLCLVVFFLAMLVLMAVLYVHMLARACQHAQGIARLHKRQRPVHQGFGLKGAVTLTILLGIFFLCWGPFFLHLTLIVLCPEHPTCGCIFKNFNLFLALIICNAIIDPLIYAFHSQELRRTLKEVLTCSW
T2 sequence (P33032 whole entry, the tested form may be a part): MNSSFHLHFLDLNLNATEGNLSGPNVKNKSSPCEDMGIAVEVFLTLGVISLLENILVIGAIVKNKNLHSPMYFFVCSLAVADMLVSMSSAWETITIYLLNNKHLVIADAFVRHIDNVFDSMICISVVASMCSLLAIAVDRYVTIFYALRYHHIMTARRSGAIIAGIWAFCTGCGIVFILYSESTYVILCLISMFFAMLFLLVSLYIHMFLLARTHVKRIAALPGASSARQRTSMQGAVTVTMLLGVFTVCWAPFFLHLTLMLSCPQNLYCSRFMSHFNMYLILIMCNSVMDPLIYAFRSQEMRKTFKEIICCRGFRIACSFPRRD
T4 sequence (P41968 whole entry): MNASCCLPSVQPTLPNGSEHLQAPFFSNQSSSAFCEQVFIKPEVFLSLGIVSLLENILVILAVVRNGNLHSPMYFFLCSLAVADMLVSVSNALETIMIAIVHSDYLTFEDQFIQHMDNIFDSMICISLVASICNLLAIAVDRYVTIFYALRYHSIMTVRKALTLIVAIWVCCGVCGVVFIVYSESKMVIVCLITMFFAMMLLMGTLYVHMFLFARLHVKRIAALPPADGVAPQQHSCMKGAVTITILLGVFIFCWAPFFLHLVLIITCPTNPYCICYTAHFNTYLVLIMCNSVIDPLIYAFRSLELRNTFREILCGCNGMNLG
T3 sequence (P32245 whole entry): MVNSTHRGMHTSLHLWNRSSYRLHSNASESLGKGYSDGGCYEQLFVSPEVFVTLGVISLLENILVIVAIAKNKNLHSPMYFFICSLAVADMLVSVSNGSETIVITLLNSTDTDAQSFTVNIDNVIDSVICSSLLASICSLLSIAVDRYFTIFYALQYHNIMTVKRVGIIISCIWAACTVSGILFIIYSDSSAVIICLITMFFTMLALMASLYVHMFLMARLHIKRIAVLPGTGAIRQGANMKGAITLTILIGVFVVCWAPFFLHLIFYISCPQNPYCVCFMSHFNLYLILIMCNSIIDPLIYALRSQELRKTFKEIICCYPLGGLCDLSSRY

Row | SMILES | solubility [1] | inhibition [2] | inhibition (Melanocortin receptor 5 [3]) [%] | Activity (Melanocortin receptor 4 [4]) [%] | Activity (Melanocortin receptor 3 [5]) | Activity (Melanocortin receptor 4 [6]) | inhibition (Melanocortin receptor 4 [7]) | inhibition (Melanocortin receptor 3 [8]) [%] | Activity [9] [%] | inhibition (Melanocortin receptor 3 [10]) | inhibition [11] [%] | inhibition (Melanocortin receptor 4 [12]) [%] | inhibition (Bos taurus) | Activity (Melanocortin receptor 3 [13]) [%] | Activity (Melanocortin receptor 4 [14]) [%] | inhibition [15] | Activity (Melanocortin receptor 4 [16]) | inhibition (Melanocortin receptor 5 [17]) | Activity [18]
1 | CC[C@H](C)[C@@H]1NC(=O)[C@@H]2CCCN2C(=O)[C@H](Cc2c[nH]c3ccccc23)NC(=O)[C@H](CCCNC(=N)N)NC(=O)[C@H](Cc2ccccc2)NC(=O)[C@H](Cc2cnc[nH]2)NC(=O)[C@H]([C@@H](C)O)NC(=O)[C@@H]2CSSC[C@H](NC1=O)C(=O)N[C@@H](Cc1ccccc1)C(=O)N1CCC[C@H]1C(=O)N[C@@H](CC(=O)O)C(=O)NCC(=O)N[C@@H](CCCNC(=N)N)C(=O)N2 | Soluble | inactive | 100 | 100 | inactive | inactive | inactive | 100 | 100 | – | – | – | – | – | – | – | – | – | –
2 | CC[C@H](C)[C@@H]1NC(=O)[C@@H]2CCCN2C(=O)[C@H](Cc2c[nH]c3ccccc23)N(C)C(=O)[C@H](CCCNC(=N)N)N(C)C(=O)[C@@H](Cc2ccccc2)NC(=O)[C@H](Cc2cnc[nH]2)N(C)C(=O)[C@H]([C@@H](C)O)NC(=O)[C@@H]2CSSC[C@H](NC1=O)C(=O)N[C@@H](Cc1ccccc1)C(=O)N1CCC[C@H]1C(=O)N[C@@H](CC(=O)O)C(=O)NCC(=O)N[C@@H](CCCNC(=N)N)C(=O)N2 | Soluble | – | 100 | 100 | inactive | inactive | – | – | 100 | inactive | 100 | 100 | – | – | – | – | – | – | –
3 | CC[C@H](C)[C@@H]1NC(=O)[C@@H]2CCCN2C(=O)[C@@H]2CCCN2C(=O)[C@H]([C@@H](C)CC)NC(=O)[C@H](CO)NC(=O)[C@H](C)NC(=O)[C@H]([C@H](C)O)NC(=O)[C@@H]2CSSC[C@H](NC1=O)C(=O)N[C@@H](Cc1cnc[nH]1)C(=O)N[C@H](Cc1ccccc1)C(=O)N[C@@H](CCCNC(=N)N)C(=O)N[C@@H](Cc1c[nH]c3ccccc13)C(=O)N[C@@H](CCCNC(=N)N)C(=O)N2 | – | – | 100 | 100 | – | – | – | 100 | 100 | – | 100 | 100 | Active | 100 | 100 | – | – | – | –
4 | CC[C@H](C)[C@@H]1NC(=O)[C@@H]2CCCN2C(=O)[C@@H]2CCCN2C(=O)[C@H]([C@@H](C)CC)NC(=O)[C@H](CO)NC(=O)[C@H](CCCCN)NC(=O)[C@H]([C@@H](C)O)NC(=O)[C@@H]2CSSC[C@H](NC1=O)C(=O)N[C@@H](Cc1ccccc1)C(=O)N1CCC[C@H]1C(=O)N[C@@H](CC(=O)O)C(=O)NCC(=O)N[C@@H](CCCNC(=N)N)C(=O)N2 | Soluble | – | – | – | inactive | inactive | inactive | – | – | inactive | – | – | – | – | – | inactive | inactive | inactive | inactive

Reference: ChEMBL document CHEMBL4043303, “Development of Novel Melanocortin Receptor Agonists Based on the Cyclic Peptide Framework of Sunflower Trypsin Inhibitor-1” (J Med Chem, 2018)
